The subject of experiment [1] is DuPro. The experiment can be described thus: Macrocycle level in DuPro cells in 3 days after treatment with 2 uM concentration of the compound; Macrocycle level measured in per 10 lakh cells. In kind it is functional, Homo sapiens. The method in brief: (§1)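 Log-phase DuPro cells grown in RPMI 1640 with 10% fetal calf serum were exposed to macrocycle at 0.5–4 μM for 3 or 5 days, harvested with trypsin/EDTA and counted. About 1×10^6 cells were washed in cold PBS, extracted in 2% perchloric acid and sonicated. Supernatant was dansylated (modified for ring NH) and analysed by C-18 HPLC with fluorescence detection. Untreated controls were run per experiment.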

Experiment [2] deals with DuPro. The experiment can be described thus: Spermine level in DuPro cells in 3 days after treatment with 0.5 uM concentration of the compound; Sm level measured in per 10 lakh cells. The experiment is classed as functional, Homo sapiens. The method in brief: as §1
Experiment [3] relates to DuPro. As to the kind of experiment: Macrocycle level in DuPro cells in 5 days after treatment with 0.5 uM concentration of the compound; Macrocycle level measured in per 10 lakh cells. The experiment is classed as functional, Homo sapiens. In outline: as §1
For experiment [4], the system named is DuPro. The experiment can be described thus: Macrocycle level in DuPro cells in 3 days after treatment with 0.5 uM concentration of the compound; Macrocycle level measured in per 10 lakh cells. In kind it is functional, Homo sapiens. In outline: as §1
Experiment [5] deals with DuPro. As to the kind of experiment: Macrocycle level in DuPro cells in 5 days after treatment with 2 uM concentration of the compound; Macrocycle level measured in per 10 lakh cells. The experiment is classed as functional, Homo sapiens. The method in brief: as §1
A further experiment deals with PC-3. As to the kind of experiment: Inhibitory effect against growth of PC-3 human prostate cancer cell line. In kind it is functional. As to conditions: read-out: ID50 (the source's name). The method in brief: (§2)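 MTT growth assay. Trypsinized cells, 500 per well, seeded and incubated overnight at 37 °C in humidified 95% air/5% CO2. Serial macrocycle dilutions added, each concentration in quadruplicate, buffer controls in the outer columns, 6 days (144 h) of exposure. MTT 5 mg/mL added for 4 h, then overnight lysis in SDS/DMF/acetic acid buffer pH 4.8. Absorbance at 570 nm; ID50 derived.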

The test system of experiment [6] is DuPro. As to the kind of experiment: Spermidine level in DuPro cells in 5 days after treatment with 0.5 uM concentration of the compound; Spd level measured in per 10 lakh cells. The experiment is classed as functional, Homo sapiens. In outline:
as §1

Experiment [7] concerns DuPro. As to the kind of experiment: Macrocycle level in DuPro cells in 5 days after treatment with 1 uM concentration of the compound; Macrocycle level measured in per 10 lakh cells. The experiment is classed as functional, Homo sapiens. In outline:
as §1

In experiment [8] the test system is DuPro. The experiment can be described thus: Macrocycle level in DuPro cells in 3 days after treatment with 1 uM concentration of the compound; Macrocycle level measured in per 10 lakh cells. In kind it is functional, Homo sapiens. In outline:
as §1

Experiment [9] has as its system DuPro. The experiment can be described thus: Spermine level in DuPro cells in3 days after treatment with 1 uM concentration of the compound; Sm level measured in per 10 lakh cells. In kind it is functional, Homo sapiens. In outline:
as §1

For experiment [10], the system named is DuPro. The experiment can be described thus: Putrescine level in DuPro cells at 5 days after treatment with 2 uM concentration of the compound; Put level measured in per 10 lakh cells. In kind it is functional, Homo sapiens. The method in brief: as §1
Experiment [11] relates to DuPro. As to the kind of experiment: Spermidine level in DuPro cells at 3 days after treatment with 2 uM concentration of the compound; Spd level measured in per 10 lakh cells. In kind it is functional, Homo sapiens. In outline:
as §1

Experiment [12] has as its system DuPro. The experiment can be described thus: Putrescine level in DuPro cells at 3 days after treatment with 2 uM concentration of the compound; Put level measured in per 10 lakh cells. In kind it is functional, Homo sapiens. In outline: as §1
Experiment [13] relates to DuPro. As to the kind of experiment: Macrocycle level in DuPro cells at 3 days after treatment with 1 uM concentration of the compound; Macrocycle level measured in per 10 lakh cells. The experiment is classed as functional, Homo sapiens. The method in brief:
as §1

The subject of experiment [14] is DuPro. The experiment can be described thus: Spermine level in DuPro cells at 3 days after treatment with 2 uM concentration of the compound; Sm level measured in per 10 lakh cells. The experiment is classed as functional, Homo sapiens. In outline:
as §1

Experiment [15] relates to DuPro. As to the kind of experiment: Macrocycle level in DuPro cells at 3 days after treatment with 2 uM concentration of the compound; Macrocycle level measured in per 10 lakh cells. In kind it is functional, Homo sapiens. The method in brief: as §1
Experiment [16] deals with DuPro. The experiment can be described thus: Spermine level in DuPro cells in 5 days after treatment with 1 uM concentration of the compound; Sm level measured in per 10 lakh cells. The experiment is classed as functional, Homo sapiens. The method in brief:
as §1

For experiment [17], the system named is DuPro. As to the kind of experiment: Spermine level in DuPro cells at 5 days after treatment with 2 uM concentration of the compound; Sm level measured in per 10 lakh cells. The experiment is classed as functional, Homo sapiens. The method in brief:
as §1

The subject of experiment [18] is DuPro. As to the kind of experiment: Putrescine level in DuPro cells in 3 days after treatment with 1 uM concentration of the compound; Put level measured in per 10 lakh cells. The experiment is classed as functional, Homo sapiens. The method in brief:
as §1

In experiment [19] the test system is DuPro. As to the kind of experiment: Spermidine level in DuPro cells in 5 days after treatment with 1 uM concentration of the compound; Spd level measured in per 10 lakh cells. The experiment is classed as functional, Homo sapiens. The method in brief:
as §1

Experiment [20] concerns DuPro. The experiment can be described thus: Macrocycle level in DuPro cells at 5 days after treatment with 2 uM concentration of the compound; Macrocycle level measured in per 10 lakh cells. The experiment is classed as functional, Homo sapiens. In outline: as §1
Experiment [21] relates to DuPro. The experiment can be described thus: Spermidine level in DuPro cells at 5 days after treatment with 2 uM concentration of the compound; Spd level measured in per 10 lakh cells. In kind it is functional, Homo sapiens. The method in brief:
as §1

Experiment [22] concerns DuPro. As to the kind of experiment: Macrocycle level in DuPro cells at 5 days after treatment with 1 uM concentration of the compound; Macrocycle level measured in per 10 lakh cells. In kind it is functional, Homo sapiens. In outline:
as §1

Experiment [23] deals with DuPro. As to the kind of experiment: Spermidine level in DuPro cells in 3 days after treatment with 1 uM concentration of the compound; Spd level measured in per 10 lakh cells. In kind it is functional, Homo sapiens. The method in brief: as §1
The test system of experiment [24] is DuPro. The experiment can be described thus: Macrocycle level in DuPro cells in 5 days after treatment with 4 uM concentration of the compound; Macrocycle level measured in per 10 lakh cells. In kind it is functional, Homo sapiens. The method in brief:
as §1

For experiment [25], the system named is DuPro. The experiment can be described thus: Inhibitory effect against growth of DuPro human prostate cancer cell line. As to conditions: read-out: ID50 (the source's name). In kind it is functional. In outline:
as §2

For experiment [26], the system named is DuPro. The experiment can be described thus: Macrocycle level in DuPro cells in 3 days after treatment with 4 uM concentration of the compound; Macrocycle level measured in per 10 lakh cells. In kind it is functional, Homo sapiens. The method in brief:
as §1

SMILES strings stand for the structures. pIC50: −log10 of the molar value.

On to `CCCCCCCCCCCCCC1CC(=O)NCCCNCCCNCCCN1.Cl.Cl.Cl` (stereo unspecified), for which the Polyamine level with DuPro [1] was determined as 49.07 nM; in the experiment with DuPro [2] it was 3 pM; in the experiment on DuPro [3], 35.91 nM; in the experiment on DuPro [4], 47.57 nM; in the experiment with DuPro [5] it was 42.34 nM.

On to `CCCCCCCCCCCCCC1CC(=O)NCCCNCCCCCNCCCN1.Cl.Cl.Cl` (stereo unspecified), for which the Polyamine level with DuPro [1] was 17.2 nM; with DuPro [3], 26.84 nM; with DuPro [4], 26.96 nM; with DuPro [5] it was 10.24 nM; with DuPro [6], 5 pM. In addition, the pIC50 with PC-3 is 5.94.

Take `CCCCCCCCCCCCCC1CC(=O)NCCCNCCCCNCCCN1.Cl.Cl.Cl` (stereo unspecified): the Polyamine level amounted to 25.07 nM in the experiment on DuPro [1], 17.2 nM with DuPro [7], 2.79 nM in the experiment with DuPro [8] and 21.47 nM in the experiment with DuPro [5].

In the case of `CCCCCCCCCCCCCC1CC(=O)NCCCNCCCNCCCNCCCN1.Cl.Cl.Cl.Cl` (stereo unspecified), the Polyamine level with DuPro [9] worked out at 0.088 nM; in the experiment with DuPro [10], 0.011 nM; in the experiment with DuPro [11] it was 0.027 nM; in the experiment with DuPro [12], 0.02 nM; in the experiment with DuPro [13] it was 10.09 nM; in the experiment on DuPro [14] it was 0.094 nM. In addition, the Polyamine level in the experiment with DuPro [15] stood at 5.99 nM; with DuPro [16], 0.043 nM; with DuPro [17] it was 0.053 nM; in the experiment with DuPro [18], 4 pM; in the experiment with DuPro [19] it was 0.014 nM; with DuPro [20], 49.31 nM. The results for the Polyamine level with DuPro [21], with DuPro [22] and with DuPro [23] were 0.018 nM, 46.77 nM and 0.029 nM, respectively.

As to `CCCCCCCCCCCCCC1CC(=O)NCCCNCCCCN1.Cl.Cl` (stereo unspecified), the Polyamine level in the experiment on DuPro [24] is reported as 32 nM; with DuPro [7], 24 nM; in the experiment with DuPro [8], 17 nM; in the experiment with DuPro [26], 22.1 nM. Moreover, the pIC50 in the experiment on PC-3 was 5.77; in the experiment with DuPro [25] it was 5.74.

For the origin of these results see ChEMBL document CHEMBL1148407, “Macrocyclic polyamines deplete cellular ATP levels and inhibit cell growth in human prostate cancer cells” (2004).
